Test results as given in ChEMBL document CHEMBL4190254, “Synthesis of sulfamoylbenzamide derivatives as HBV capsid assembly effector” (Eur J Med Chem, 2017).

Key:
PBMC = experiment: Cytotoxicity against human PBMC by CellTiter 96 non-radioactive cell proliferation colorimetric assay; format: cell-based
Method in brief: (§1)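 A CellTiter 96 colorimetric cell proliferation read-out was used in primary human PBM cells, CEM, Vero and HepG2 cells. CC50 is the concentration that inhibits cell growth by 50%.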

HepG2 = experiment: Cytotoxicity against human HepG2 cells by CellTiter 96 non-radioactive cell proliferation colorimetric assay; format: cell-based; method in brief: as §1
Vero = experiment: Cytotoxicity against African green monkey Vero cells by CellTiter 96 non-radioactive cell proliferation colorimetric assay; format: cell-based; settings: chlorocebus sabaeus, vero; method in brief: as §1
CCRF-CEM = experiment: Cytotoxicity against human CEM cells by CellTiter 96 non-radioactive cell proliferation colorimetric assay; format: cell-based; settings: ccrf-cem; method in brief: as §1
Hepatitis B virus = experiment: Antiviral activity against HBV infected in human HepAD38 cells assessed as reduction in viral replication by RT-PCR method; format: functional, organism-based
Method in brief: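 HBV DNA replication in HepAD38 cells was quantified by RT-PCR following an earlier published method, with data relative to the untreated control. EC50 (50% inhibition of HBV DNA replication) was derived by linear regression. Values are the mean ± SD of two or three replicates from 2 independent experiments.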

SMILES	EC50 (Hepatitis B virus) [µM]	EC90 (Hepatitis B virus) [µM]	CC50 (PBMC) [µM]	CC50 (HepG2) [µM]	CC50 (Vero) [µM]	CC50 (CCRF-CEM) [µM]
O=C(Nc1ccc(F)c(F)c1)c1cc(S(=O)(=O)NS(=O)(=O)c2ccc(F)c(F)c2)ccc1F	> 10		> 100	> 100	> 100	> 100
O=C(Nc1ccc(F)c(F)c1)c1cc(S(=O)(=O)N2CCC(F)(F)CC2)ccc1F	4.5	9.4	> 100	> 100	> 100	10.3
O=C(NC1(c2ccc(F)c(F)c2)CC1)c1cc(S(=O)(=O)NC2CCCC2)ccc1F	> 10		> 100	> 100	12.7	> 100
O=C(Nc1ccc(F)c(F)c1)c1cc(S(=O)(=O)N2CCC3CCCCC32)ccc1F (stereo not given)	4.6	10	> 100	> 100	30.7	22.9
O=C1c2cc(S(=O)(=O)NC3CCCC3)ccc2CCCN1c1ccc(F)c(F)c1	> 10		> 100	> 100	> 100	50.6
O=C1c2cc(S(=O)(=O)NC3CCCC3)ccc2CCN1c1ccc(F)c(F)c1	> 10		> 100	> 100	> 100	> 100
CN(C1CCCC1)S(=O)(=O)c1ccc2c(c1)C(=O)N(c1ccc(F)c(F)c1)CCC2	> 10		> 100	> 100	> 100	> 100
O=C(Nc1cc(S(=O)(=O)NC2CCCC2)ccc1F)c1ccc(F)c(F)c1	≥ 10		81	> 100	87.5	13.6
CN(C1CCCC1)S(=O)(=O)c1ccc2c(c1)C(=O)N(c1ccc(F)c(F)c1)CC2	> 10		71.2	> 100	> 100	36

Second part, led by results:

EC50 (Hepatitis B virus) [µM]	EC90 (Hepatitis B virus) [µM]	SMILES	CC50 (PBMC) [µM]	CC50 (HepG2) [µM]	CC50 (Vero) [µM]	CC50 (CCRF-CEM) [µM]
> 10		COC(=O)[C@H](Cc1ccccc1)NS(=O)(=O)c1ccc(F)c(C(=O)Nc2ccc(F)c(F)c2)c1	> 100	76.8	> 100	31.6
> 10		CC(C)OC(=O)[C@H](C)NS(=O)(=O)c1ccc(F)c(C(=O)Nc2ccc(F)c(F)c2)c1	> 100	45.5	13.1	31.1
> 10		CS(=O)(=O)NS(=O)(=O)c1ccc(F)c(C(=O)Nc2ccc(F)c(F)c2)c1	> 100	> 100	> 100	> 100
3.2	8.9	O=C(Nc1ccc(F)c(F)c1)c1cc(S(=O)(=O)NC2CC2)ccc1F	30.1	62.3	79.2	13.6
> 10		O=C(Nc1ccc(F)c(F)c1)c1cc(S(=O)(=O)N2CCCC2=O)ccc1F	> 100	> 100	39.6	37.8
> 10		CN(C)S(=O)(=O)NS(=O)(=O)c1ccc(F)c(C(=O)Nc2ccc(F)c(F)c2)c1	> 100	> 100	> 100	> 100
> 10		O=C(Nc1ccc(F)c(F)c1)c1cc(S(=O)(=O)NS(=O)(=O)C2CC2)ccc1F	> 100	> 100	> 100	> 100
6.8	9.6	CC(C)(NS(=O)(=O)c1ccc(F)c(C(=O)Nc2ccc(F)c(F)c2)c1)c1ccccc1	> 100	88.2	39.4	3.8
7.7	9.3	CC(NS(=O)(=O)c1ccc(F)c(C(=O)Nc2ccc(F)c(F)c2)c1)c1ccccc1 (stereo not given)	> 100	> 100	68	3.6
> 10		CCOC(=O)[C@H](CC(C)C)NS(=O)(=O)c1ccc(F)c(C(=O)Nc2ccc(F)c(F)c2)c1	58.1	> 100	39.1	10.8
